In ChEMBL document CHEMBL1144412, “High affinity central benzodiazepine receptor ligands: synthesis and biological evaluation of a series of phenyltriazolobenzotriazindione derivatives” (J Med Chem, 2005):

Assays:
[1] = molecular target: GABA-A receptor; anion channel; assay: Displacement of [3H]flumazenil from bovine benzodiazepine receptor GABA-A channel of brain membranes; set-up: species or system Bos taurus
[2] = molecular target: GABA-A receptor; alpha-1/beta-2/gamma-2 (Rattus norvegicus, UniProt P18508+P62813+P63138); assay: Displacement of [3H]flumazenil from rat GABA-A Gamma-aminobutyric acid A receptor alpha-1-beta-2-gamma-2 expressed in HEK293 cells; type: cell-based
Sequence of GABA-A receptor; alpha-1/beta-2/gamma-2 (P18508 whole entry): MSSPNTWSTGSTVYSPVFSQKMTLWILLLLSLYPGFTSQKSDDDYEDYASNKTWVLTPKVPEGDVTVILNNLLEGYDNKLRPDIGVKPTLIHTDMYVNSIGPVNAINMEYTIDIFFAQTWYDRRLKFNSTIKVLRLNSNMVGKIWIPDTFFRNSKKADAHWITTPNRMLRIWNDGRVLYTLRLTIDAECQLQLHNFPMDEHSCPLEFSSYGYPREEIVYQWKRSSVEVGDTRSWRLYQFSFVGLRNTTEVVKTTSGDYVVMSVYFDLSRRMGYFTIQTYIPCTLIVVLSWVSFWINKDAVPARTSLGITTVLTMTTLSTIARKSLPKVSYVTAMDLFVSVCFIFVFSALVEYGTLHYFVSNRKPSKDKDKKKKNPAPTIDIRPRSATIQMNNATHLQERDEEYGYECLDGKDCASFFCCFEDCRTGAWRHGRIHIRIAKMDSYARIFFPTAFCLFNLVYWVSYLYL
Sequence of GABA-A receptor; alpha-1/beta-2/gamma-2 (P62813 whole entry): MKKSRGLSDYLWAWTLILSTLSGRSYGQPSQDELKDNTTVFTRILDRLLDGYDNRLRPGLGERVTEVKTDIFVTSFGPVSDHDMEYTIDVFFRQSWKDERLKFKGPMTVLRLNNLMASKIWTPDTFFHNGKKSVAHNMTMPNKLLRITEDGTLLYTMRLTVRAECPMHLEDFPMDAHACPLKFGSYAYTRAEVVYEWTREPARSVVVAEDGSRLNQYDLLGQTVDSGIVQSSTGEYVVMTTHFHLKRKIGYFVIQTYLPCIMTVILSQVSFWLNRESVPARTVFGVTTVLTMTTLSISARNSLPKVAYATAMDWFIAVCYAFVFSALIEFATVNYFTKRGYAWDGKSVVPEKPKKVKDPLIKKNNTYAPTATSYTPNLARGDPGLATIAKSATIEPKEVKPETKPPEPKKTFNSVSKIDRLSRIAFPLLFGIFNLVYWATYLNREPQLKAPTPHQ
Sequence of GABA-A receptor; alpha-1/beta-2/gamma-2 (P63138 whole entry): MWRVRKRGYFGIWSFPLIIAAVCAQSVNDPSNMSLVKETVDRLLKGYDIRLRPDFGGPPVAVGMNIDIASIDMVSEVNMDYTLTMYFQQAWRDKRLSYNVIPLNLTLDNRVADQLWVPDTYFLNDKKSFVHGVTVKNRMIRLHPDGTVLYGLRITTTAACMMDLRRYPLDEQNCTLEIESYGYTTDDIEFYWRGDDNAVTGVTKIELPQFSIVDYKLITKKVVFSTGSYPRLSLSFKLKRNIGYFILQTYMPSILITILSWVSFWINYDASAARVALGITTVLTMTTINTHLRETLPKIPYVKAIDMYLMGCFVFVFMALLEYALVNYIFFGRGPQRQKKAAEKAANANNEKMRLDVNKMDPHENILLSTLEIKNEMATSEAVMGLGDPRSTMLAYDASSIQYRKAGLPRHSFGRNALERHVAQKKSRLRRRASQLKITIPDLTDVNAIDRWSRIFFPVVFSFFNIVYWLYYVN
Method in brief: (§1)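 HEK293 cells stably expressing each rat subtype, grown in DMEM/F-12 with 10% FBS at 37 °C, 5% CO2. Harvested cells were homogenized in 10 mM potassium phosphate pH 7.4 and spun at 48 000g for 30 min at 4 °C. Pellets were washed and resuspended with 100 mM KCl. Ki from three determinations.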

[3] = molecular target: GABA A receptor alpha-2/beta-2/gamma-2 (Rattus norvegicus, UniProt P18508+P23576+P63138); assay: Displacement of [3H]flumazenil from rat GABA-A Gamma-aminobutyric acid A receptor alpha-2-beta-2-gamma-2 expressed in HEK293 cells; type: cell-based; method in brief: as §1
Sequence of GABA A receptor alpha-2/beta-2/gamma-2 (P18508 whole entry): as the sequence (P18508 whole entry) above
Sequence of GABA A receptor alpha-2/beta-2/gamma-2 (P23576 whole entry): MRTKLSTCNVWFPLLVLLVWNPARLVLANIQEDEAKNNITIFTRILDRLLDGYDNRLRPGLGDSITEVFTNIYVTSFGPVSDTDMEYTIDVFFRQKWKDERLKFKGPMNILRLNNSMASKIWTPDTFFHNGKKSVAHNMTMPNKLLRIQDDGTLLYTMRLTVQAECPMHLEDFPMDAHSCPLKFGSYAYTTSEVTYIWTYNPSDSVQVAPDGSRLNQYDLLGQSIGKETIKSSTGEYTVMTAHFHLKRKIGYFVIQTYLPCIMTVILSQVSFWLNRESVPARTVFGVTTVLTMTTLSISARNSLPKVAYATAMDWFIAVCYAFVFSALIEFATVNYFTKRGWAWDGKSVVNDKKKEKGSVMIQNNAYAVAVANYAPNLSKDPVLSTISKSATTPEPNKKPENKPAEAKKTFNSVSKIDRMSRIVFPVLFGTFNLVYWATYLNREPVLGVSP
Sequence of GABA A receptor alpha-2/beta-2/gamma-2 (P63138 whole entry): as the sequence (P63138 whole entry) above

[4] = molecular target: GABA A receptor alpha-5/beta-3/gamma-2 (Rattus norvegicus, UniProt P18508+P19969+P63079); assay: Displacement of [3H]flumazenil from rat GABA-A Gamma-aminobutyric acid A receptor alpha-5-beta-3-gamma-2 expressed in HEK293 cells; type: cell-based
Sequence of GABA A receptor alpha-5/beta-3/gamma-2 (P18508 whole entry): as the sequence (P18508 whole entry) above
Sequence of GABA A receptor alpha-5/beta-3/gamma-2 (P19969 whole entry): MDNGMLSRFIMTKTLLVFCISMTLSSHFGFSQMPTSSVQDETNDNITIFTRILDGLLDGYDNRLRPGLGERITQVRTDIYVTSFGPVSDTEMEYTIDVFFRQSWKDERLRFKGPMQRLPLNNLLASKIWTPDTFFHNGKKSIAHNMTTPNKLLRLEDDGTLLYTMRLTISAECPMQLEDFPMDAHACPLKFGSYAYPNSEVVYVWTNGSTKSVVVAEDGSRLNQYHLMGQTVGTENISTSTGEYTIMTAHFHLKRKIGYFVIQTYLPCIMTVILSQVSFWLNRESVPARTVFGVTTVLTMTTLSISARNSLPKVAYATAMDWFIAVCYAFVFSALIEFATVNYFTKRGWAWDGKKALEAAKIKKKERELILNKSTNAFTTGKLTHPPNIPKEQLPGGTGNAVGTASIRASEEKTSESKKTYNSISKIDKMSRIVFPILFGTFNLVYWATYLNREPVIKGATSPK
Sequence of GABA A receptor alpha-5/beta-3/gamma-2 (P63079 whole entry): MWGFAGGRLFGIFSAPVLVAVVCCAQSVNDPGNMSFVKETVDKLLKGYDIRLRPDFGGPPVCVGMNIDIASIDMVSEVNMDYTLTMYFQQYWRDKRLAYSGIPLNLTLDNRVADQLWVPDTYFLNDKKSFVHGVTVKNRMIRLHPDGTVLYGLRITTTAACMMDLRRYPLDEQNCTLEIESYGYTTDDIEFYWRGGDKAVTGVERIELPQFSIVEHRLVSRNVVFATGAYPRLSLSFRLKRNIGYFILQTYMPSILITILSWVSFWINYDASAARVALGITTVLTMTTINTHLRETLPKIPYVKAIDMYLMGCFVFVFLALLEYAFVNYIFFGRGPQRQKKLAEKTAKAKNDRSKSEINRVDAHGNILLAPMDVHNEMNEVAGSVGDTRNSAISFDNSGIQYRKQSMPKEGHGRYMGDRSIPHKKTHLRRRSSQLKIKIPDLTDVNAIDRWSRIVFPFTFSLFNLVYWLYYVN
Method in brief: as §1, with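 “KCl. Incubated with [3H]flumazenil 1-2 nM and compound 10-9-10-5 M for 1 h at 4 °C. […]” for “KCl.”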

Row | Compound | Ki [1] [nM] | Ki [2] [nM] | Ki [3] [nM] | Ki [4] [nM]
1 | Cc1ccc(-c2nn3c(=O)[nH]c4ccccc4n3c2=O)cc1 | 616 |  |  | 
2 | COc1ccc(-c2nn3c(=O)[nH]c4ccc(Cl)cc4n3c2=O)cc1 | 6 | 1.82 | 18 | 7.57
3 | O=c1[nH]c2ccc(Cl)cc2n2c(=O)c(-c3ccc(F)cc3)nn12 | 56 |  |  | 
4 | O=c1[nH]c2ccccc2n2c(=O)c(-c3ccc(F)cc3)nn12 | 54 |  |  | 
5 | COc1ccc(-c2nn3c(=O)[nH]c4ccccc4n3c2=O)cc1 | 11 | 3.76 | 14.3 | 17.2
6 | O=c1[nH]c2ccccc2n2c(=O)c(-c3ccccc3)nn12 | 22 | 9.14 | 27.6 | 24.1
7 | Cc1ccc(-c2nn3c(=O)[nH]c4ccc(Cl)cc4n3c2=O)cc1 | 185 |  |  | 
8 | O=c1[nH]c2ccccc2n2c(=O)c(-c3ccc(Cl)cc3)nn12 | 169 |  |  | 
9 | O=c1[nH]c2ccccc2n2c(=O)c(-c3ccc(Br)cc3)nn12 | 224 |  |  | 
10 | O=c1[nH]c2ccccc2n2c(=O)c(-c3ccccc3F)nn12 | > 10000 |  |  | 
11 | COc1ccc(-c2nn3c(=O)[nH]c4ccccc4n3c2=O)cc1OC | > 10000 |  |  | 
12 | O=c1[nH]c2ccc(Cl)cc2n2c(=O)c(-c3ccc(Cl)cc3)nn12 | 38 |  |  | 
13 | O=c1[nH]c2ccc(Cl)cc2n2c(=O)c(-c3ccccc3)nn12 | 2.8 | 1.74 | 13.9 | 10.3
14 | O=C1CN=C(c2ccccc2Cl)c2cc([N+](=O)[O-])ccc2N1 [CLONAZEPAM] | 0.85 |  |  | 
